Assay results as given in publication PMC11061834 (Journal of Natural Products, 2024).

Key:
3T3-L1 cells = assay: Cell viability / cytotoxicity, CCK-8 assay; type: cell-based; conditions: CCK-8, 48 h
Method in brief: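 3T3-L1 preadipocytes were seeded at 1 × 10^3 cells per well and incubated for 12 h. They were then exposed to varying concentrations of test compound for 48 h. Viability was measured with the CCK-8 kit following the manufacturer's guidelines, reading optical density at 450 nm. Data are means ± SD from triplicate experiments (n = 3), compared by Student's t test at P ≤ 0.05.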

[1] = cited from earlier work
PPARγ = conditions: cited from earlier work

| Compound | maximum noncytotoxic concentration (3T3-L1 cells) [µM] | antiadipogenic activity (in words) [1] | PPARγ inhibitory effect (in words) (PPARγ) |
| --- | --- | --- | --- |
| C=C(c1ccc(O)c(Oc2cc3c(cc2OC)CCN(C)[C@@H]3Cc2ccc(OC)cc2)c1)[C@@H]1c2cc(O)c(OC)cc2CCN1C [Compound 4, 1R,1′R-neoisoliensinine A] | 10 |  |  |
| C=C(c1ccc(O)c(Oc2cc3c(cc2OC)CCN(C)[C@@H]3Cc2ccc(OC)cc2)c1)[C@H]1c2cc(OC)c(OC)cc2CCN1C [Compound 3, 1R,1′S-neoneferine A] | 5 |  |  |
| C=C(c1ccc(O)c(Oc2cc3c(cc2OC)CCN(C)[C@@H]3Cc2ccc(OC)cc2)c1)[C@H]1c2cc(O)c(OC)cc2CCN1C [Compound 5, 1R,1′S-neoisoliensinine A] | 5 |  |  |
| COc1ccc(C[C@@H]2c3cc(Oc4cc(C[C@@H]5c6cc(OC)c(OC)cc6CCN5C)ccc4O)c(OC)cc3CCN2C)cc1 [Compound 7, neferine] | 10 | antiadipogenic activity | PPARγ inhibitory effect |
| C=C(c1ccc(O)c(Oc2cc3c(cc2OC)CCN(C)[C@@H]3Cc2ccc(OC)cc2)c1)[C@@H]1c2cc(OC)c(OC)cc2CCN1C [Compound 2, 1R,1′R-neoneferine A] | 15 |  |  |
| COc1ccc(C[C@@H]2c3cc(Oc4cc(C[C@H]5c6cc(OC)c(OC)cc6CCN5C)ccc4O)c(OC)cc3CCN2C)cc1 [Compound 8, 1′-epi-neferine] | 5 |  |  |
